Our source for the Activity and zone of inhibition values is ChEMBL document CHEMBL1150593, “Biologically active polyketide metabolites from an undetermined fungicolous hyphomycete resembling Cladosporium” (2002).

The source made the active and inactive calls. The calls are words filed in the database; no cut-off is given here.

One assay has as its system Aspergillus flavus. Nature of the assay: Antimicrobial activity against Aspergillus flavus NRRL 6541 at 250 ug/disk by standard agar diffusion assay. In kind it is functional, organism-based. In general terms: A growth-free zone around the sample is the usual read-out of agar diffusion tests.
In another assay the test system is Bacillus subtilis. Nature of the assay: Antimicrobial activity against Bacillus subtilis ATCC 6051 at 200 ug/disk by standard agar diffusion assay. The settings on record: read-out: IZ. The format is functional. In short, it runs like this: (§1)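 Agar diffusion (disk) assay with 200 µg of compound applied per disk against the bacterial strain. The same panel at this loading also included Candida albicans ATCC 90029. Read-out was the zone of growth inhibition, recorded in mm.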

In another assay the test system is Fusarium verticillioides. Nature of the assay: Antimicrobial activity against Fusarium verticillioides NRRL 25457 at 250 ug/disk by standard agar diffusion assay. In kind it is functional, organism-based.
In a further assay the test system is Staphylococcus aureus. Nature of the assay: Antimicrobial activity against Staphylococcus aureus ATCC 29213 at 200 ug/disk by standard agar diffusion assay. In kind it is functional. To be noted: read-out: IZ. In short, it runs like this: as §1

Regarding `O=Cc1c(O)cccc1CCC(=O)O`, the result with Aspergillus flavus and with Fusarium verticillioides was inactive. In addition, the zone of inhibition at 200 µg/disc in the assay on Bacillus subtilis came out at 22 mm.
Regarding `CC(O)C(O)CC1OC(=O)c2c(O)cccc21` (centres undefined), the result in the assay on Aspergillus flavus and with Fusarium verticillioides was inactive.
In the case of `CC1(O)C(=O)C=Cc2c1ccc(O)c2CO` (centres undefined), the outcome in the assay on Aspergillus flavus and with Fusarium verticillioides was inactive.
In the case of `CC(O)C(O)CC1OCc2c(O)cccc21` (mixture of isomers; 7a), the result in the assay on Aspergillus flavus and in the assay with Fusarium verticillioides was inactive.
In the case of `CC(O)C(O)CC1OCc2c(O)cccc21` (mixture of isomers; 7b), the result in the assay on Aspergillus flavus and in the assay with Fusarium verticillioides was inactive.
For the molecule `O=C(O)CC1OCc2c(O)cccc21` (racemic), the result in the assay on Aspergillus flavus and in the assay on Fusarium verticillioides was inactive. Moreover, the zone of inhibition at 200 µg/disc with Bacillus subtilis was 8 mm.
Regarding `O=C(O)CC1OC(=O)c2c(O)cccc21` (racemic), the result with Aspergillus flavus and in the assay with Fusarium verticillioides was inactive.
`COc1cc(O)c2c(c1)C(=O)[C@H]1C[C@](C)(O)[C@H](O)C[C@@H]1[C@H]2O` (relative stereo): the result with Aspergillus flavus and with Fusarium verticillioides was inactive.
Take `COc1cc(O)c2c(c1)C(=O)C1=C(C2=O)[C@H](O)[C@@H](O)[C@@](C)(O)[C@@H]1O` [ALTERSOLANOL A]: the result with Aspergillus flavus and with Fusarium verticillioides was inactive. Also, the zone of inhibition at 200 µg/disc with Bacillus subtilis was determined as 33 mm; in the assay with Staphylococcus aureus it was 31 mm.
With `C[C@H]1O[C@@H]2O[C@H]1C=Cc1cccc(O)c12` [CLADOACETAL A], the result with Aspergillus flavus and in the assay on Fusarium verticillioides was inactive. Further, in the assay with Staphylococcus aureus, the zone of inhibition at 200 µg/disc worked out at 13 mm.
`COc1cc(O)c2c(c1)C(=O)c1cc(C)c(O)cc1C2=O` [MACROSPORIN]: the result in the assay with Aspergillus flavus and in the assay with Fusarium verticillioides was inactive. Moreover, the zone of inhibition at 200 µg/disc in the assay on Bacillus subtilis stood at 23 mm; with Staphylococcus aureus, 20 mm.
